Results as given in ChEMBL document CHEMBL4020830, “Design, Synthesis, and Evaluation of a Novel Series of Indole Sulfonamide Peroxisome Proliferator Activated Receptor (PPAR) α/γ/δ Triple Activators: Discovery of Lanifibranor, a New Antifibrotic Clinical Candidate” (J Med Chem, 2018).

target: T1, Peroxisome proliferator-activated receptor alpha (Homo sapiens) (UniProt Q07869); test: Transactivation of human GAL4-fused PPARalpha LBD expressed in African green monkey COS7 cells co-expressing 5Gal4 pGL3 TK Luc after overnight incubation by luciferase reporter gene assay relative to fenofibric acid; format: cell-based
T1 sequence (whole entry): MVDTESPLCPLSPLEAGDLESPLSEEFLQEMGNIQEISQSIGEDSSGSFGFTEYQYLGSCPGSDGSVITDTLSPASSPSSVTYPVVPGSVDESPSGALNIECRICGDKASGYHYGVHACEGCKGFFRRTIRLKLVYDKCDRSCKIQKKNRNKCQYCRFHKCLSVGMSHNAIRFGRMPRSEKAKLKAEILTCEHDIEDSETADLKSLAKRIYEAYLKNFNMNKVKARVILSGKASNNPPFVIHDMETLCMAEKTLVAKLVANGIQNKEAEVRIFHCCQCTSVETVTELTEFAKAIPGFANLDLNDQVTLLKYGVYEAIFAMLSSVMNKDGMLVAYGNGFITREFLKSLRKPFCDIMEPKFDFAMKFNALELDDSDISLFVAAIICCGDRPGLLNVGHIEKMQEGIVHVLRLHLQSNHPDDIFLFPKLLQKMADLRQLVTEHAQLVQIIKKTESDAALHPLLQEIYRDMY
Outline: (§1)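 Cell-based Gal-4 transactivation assay in COS-7 cells transfected with PPARα, PPARδ or PPARγ ligand-binding domain. EC50 and Emax were derived, with Emax as maximum activation in percent of control. EC50s are means of at least two independent experiments performed in triplicate.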

Point of comparison: `COc1ccc(S(=O)(=O)n2c(CCCC(=O)O)cc3cc(C(F)(F)F)ccc32)cc1`, Emax 55%. Against it:
- COc1ccccc1S(=O)(=O)n1c(CCCC(=O)O)cc2cc(C(F)(F)F)ccc21 — lower, 35%
- COc1cccc(S(=O)(=O)n2c(CCCC(=O)O)cc3cc(Cl)ccc32)c1 — lower, 40%
- O=C(O)CCCc1cc2cc(C(F)(F)F)ccc2n1S(=O)(=O)c1ccc2ncsc2c1 — higher, 82%
- Cc1ccc(S(=O)(=O)n2c(CCCC(=O)O)cc3cc(Cl)ccc32)cc1 — lower, 36%
- O=C(O)CCCc1cc2cc(Cl)ccc2n1S(=O)(=O)c1ccc2nc[nH]c2c1 — lower, 43%
- Nc1nc2ccc(S(=O)(=O)n3c(CCCC(=O)O)cc4cc(Cl)ccc43)cc2o1 — lower, 44%
- O=C(O)CCCc1cc2cc(C(F)(F)F)ccc2n1S(=O)(=O)c1cccc(Cl)c1 — higher, 70%

target: T2, Peroxisome proliferator-activated receptor delta (Homo sapiens, UniProt Q03181); test: Transactivation of human GAL4-fused PPARdelta LBD expressed in African green monkey COS7 cells co-expressing 5Gal4 pGL3 TK Luc after overnight incubation by luciferase reporter gene assay; format: cell-based; outline: as §1
T2 sequence (Q03181 whole entry): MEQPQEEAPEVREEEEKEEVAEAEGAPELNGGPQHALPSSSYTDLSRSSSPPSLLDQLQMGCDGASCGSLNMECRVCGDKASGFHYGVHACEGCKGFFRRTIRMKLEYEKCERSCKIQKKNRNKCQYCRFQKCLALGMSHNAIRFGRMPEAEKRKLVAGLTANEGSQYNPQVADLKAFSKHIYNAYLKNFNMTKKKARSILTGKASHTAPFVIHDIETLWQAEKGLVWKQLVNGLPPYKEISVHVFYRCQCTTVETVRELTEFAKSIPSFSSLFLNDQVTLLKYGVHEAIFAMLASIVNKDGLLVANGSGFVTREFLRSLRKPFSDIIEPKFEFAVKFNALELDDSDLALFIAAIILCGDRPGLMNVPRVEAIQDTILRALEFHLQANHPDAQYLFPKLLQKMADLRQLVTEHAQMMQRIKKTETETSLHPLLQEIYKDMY

Point of comparison: `O=C(O)CCCc1cc2cc(C(F)(F)F)ccc2n1S(=O)(=O)c1cccc(Cl)c1`, EC50 2030 nM. Against it:
- COc1ccc(S(=O)(=O)n2c(CCCC(=O)O)cc3cc(C(F)(F)F)ccc32)cc1 — 1.6-fold lower, 1260 nM
- COc1cccc(S(=O)(=O)n2c(CCCC(=O)O)cc3cc(Cl)ccc32)c1 — 1.7-fold lower, 1230 nM
- O=C(O)CCCc1cc2cc(C(F)(F)F)ccc2n1S(=O)(=O)c1ccc2ncsc2c1 — 1.8-fold lower, 1120 nM
- Cc1ccc(S(=O)(=O)n2c(CCCC(=O)O)cc3cc(Cl)ccc32)cc1 — 1.9-fold lower, 1080 nM
- O=C(O)CCCc1cc2cc(Cl)ccc2n1S(=O)(=O)c1ccc2nc[nH]c2c1 — higher, > 5000 nM
- Nc1nc2ccc(S(=O)(=O)n3c(CCCC(=O)O)cc4cc(Cl)ccc43)cc2o1 — within 1.5-fold, 1390 nM

target: T3, Peroxisome proliferator-activated receptor delta (Homo sapiens) (UniProt Q03181); test: Transactivation of human GAL4-fused PPARdelta LBD expressed in African green monkey COS7 cells co-expressing 5Gal4 pGL3 TK Luc after overnight incubation by luciferase reporter gene assay relative to GW501516; format: cell-based; outline: as §1
T3 sequence (whole entry): T2 sequence (Q03181 whole entry)

Point of comparison: `COc1ccc(S(=O)(=O)n2c(CCCC(=O)O)cc3cc(C(F)(F)F)ccc32)cc1`, Emax 24%. Against it:
- COc1ccccc1S(=O)(=O)n1c(CCCC(=O)O)cc2cc(C(F)(F)F)ccc21 — lower, < 20%
- COc1cccc(S(=O)(=O)n2c(CCCC(=O)O)cc3cc(Cl)ccc32)c1 — higher, 43%
- O=C(O)CCCc1cc2cc(C(F)(F)F)ccc2n1S(=O)(=O)c1ccc2ncsc2c1 — higher, 79%
- Cc1ccc(S(=O)(=O)n2c(CCCC(=O)O)cc3cc(Cl)ccc32)cc1 — higher, 29%
- O=C(O)CCCc1cc2cc(Cl)ccc2n1S(=O)(=O)c1ccc2nc[nH]c2c1 — lower, 20%
- Nc1nc2ccc(S(=O)(=O)n3c(CCCC(=O)O)cc4cc(Cl)ccc43)cc2o1 — higher, 66%
- O=C(O)CCCc1cc2cc(C(F)(F)F)ccc2n1S(=O)(=O)c1cccc(Cl)c1 — lower, 21%

target: T4, Peroxisome proliferator-activated receptor alpha (Homo sapiens, UniProt Q07869); test: Transactivation of human GAL4-fused PPARalpha LBD expressed in African green monkey COS7 cells co-expressing 5Gal4 pGL3 TK Luc after overnight incubation by luciferase reporter gene assay; format: cell-based; outline: as §1
T4 sequence (Q07869 whole entry): T1 sequence (whole entry)

Point of comparison: `COc1ccc(S(=O)(=O)n2c(CCCC(=O)O)cc3cc(C(F)(F)F)ccc32)cc1`, EC50 764 nM. Against it:
- COc1ccccc1S(=O)(=O)n1c(CCCC(=O)O)cc2cc(C(F)(F)F)ccc21 — higher, > 5000 nM
- COc1cccc(S(=O)(=O)n2c(CCCC(=O)O)cc3cc(Cl)ccc32)c1 — 2.5-fold lower, 305 nM
- O=C(O)CCCc1cc2cc(C(F)(F)F)ccc2n1S(=O)(=O)c1ccc2ncsc2c1 — 2.1-fold higher, 1620 nM
- Cc1ccc(S(=O)(=O)n2c(CCCC(=O)O)cc3cc(Cl)ccc32)cc1 — higher, > 5000 nM
- O=C(O)CCCc1cc2cc(Cl)ccc2n1S(=O)(=O)c1ccc2nc[nH]c2c1 — higher, > 5000 nM
- Nc1nc2ccc(S(=O)(=O)n3c(CCCC(=O)O)cc4cc(Cl)ccc43)cc2o1 — higher, > 5000 nM
- O=C(O)CCCc1cc2cc(C(F)(F)F)ccc2n1S(=O)(=O)c1cccc(Cl)c1 — 3.2-fold higher, 2420 nM

target: T5, Peroxisome proliferator-activated receptor gamma (Homo sapiens, UniProt P37231); test: Transactivation of human GAL4-fused PPARgamma LBD expressed in African green monkey COS7 cells co-expressing 5Gal4 pGL3 TK Luc after overnight incubation by luciferase reporter gene assay; format: cell-based; outline: as §1
T5 sequence (P37231 whole entry): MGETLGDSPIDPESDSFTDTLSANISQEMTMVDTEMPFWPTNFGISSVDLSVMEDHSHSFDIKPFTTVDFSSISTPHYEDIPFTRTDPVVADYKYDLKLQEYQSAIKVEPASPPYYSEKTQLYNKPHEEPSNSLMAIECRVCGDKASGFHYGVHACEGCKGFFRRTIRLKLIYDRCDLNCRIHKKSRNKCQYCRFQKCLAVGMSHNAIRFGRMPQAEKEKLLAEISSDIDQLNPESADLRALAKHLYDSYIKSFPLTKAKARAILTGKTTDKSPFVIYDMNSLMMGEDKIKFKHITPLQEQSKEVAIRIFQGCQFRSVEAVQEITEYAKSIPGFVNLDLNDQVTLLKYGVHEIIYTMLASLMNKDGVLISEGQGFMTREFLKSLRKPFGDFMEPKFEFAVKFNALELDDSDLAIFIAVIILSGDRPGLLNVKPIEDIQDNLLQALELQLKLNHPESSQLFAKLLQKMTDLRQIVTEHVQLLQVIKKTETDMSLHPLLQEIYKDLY

Point of comparison: `O=C(O)CCCc1cc2cc(C(F)(F)F)ccc2n1S(=O)(=O)c1ccc2ncsc2c1`, EC50 147 nM. Against it:
- COc1ccc(S(=O)(=O)n2c(CCCC(=O)O)cc3cc(C(F)(F)F)ccc32)cc1 — 1.8-fold lower, 82 nM
- COc1ccccc1S(=O)(=O)n1c(CCCC(=O)O)cc2cc(C(F)(F)F)ccc21 — 8.5-fold higher, 1250 nM
- COc1cccc(S(=O)(=O)n2c(CCCC(=O)O)cc3cc(Cl)ccc32)c1 — 2-fold lower, 72 nM
- Cc1ccc(S(=O)(=O)n2c(CCCC(=O)O)cc3cc(Cl)ccc32)cc1 — 1.9-fold higher, 277 nM
- O=C(O)CCCc1cc2cc(Cl)ccc2n1S(=O)(=O)c1ccc2nc[nH]c2c1 — higher, > 5000 nM
- Nc1nc2ccc(S(=O)(=O)n3c(CCCC(=O)O)cc4cc(Cl)ccc43)cc2o1 — 2.6-fold higher, 378 nM
- O=C(O)CCCc1cc2cc(C(F)(F)F)ccc2n1S(=O)(=O)c1cccc(Cl)c1 — 1.7-fold higher, 256 nM

target: T6, Peroxisome proliferator-activated receptor gamma (Homo sapiens) (UniProt P37231); test: Transactivation of human GAL4-fused PPARgamma LBD expressed in African green monkey COS7 cells co-expressing 5Gal4 pGL3 TK Luc after overnight incubation by luciferase reporter gene assay relative to rosiglitazone; format: cell-based; outline: as §1
T6 sequence (whole entry): T5 sequence (P37231 whole entry)

Point of comparison: `Cc1ccc(S(=O)(=O)n2c(CCCC(=O)O)cc3cc(Cl)ccc32)cc1`, Emax 30%. Against it:
- COc1ccc(S(=O)(=O)n2c(CCCC(=O)O)cc3cc(C(F)(F)F)ccc32)cc1 — higher, 38%
- COc1ccccc1S(=O)(=O)n1c(CCCC(=O)O)cc2cc(C(F)(F)F)ccc21 — higher, 35%
- COc1cccc(S(=O)(=O)n2c(CCCC(=O)O)cc3cc(Cl)ccc32)c1 — higher, 48%
- O=C(O)CCCc1cc2cc(C(F)(F)F)ccc2n1S(=O)(=O)c1ccc2ncsc2c1 — higher, 70%
- O=C(O)CCCc1cc2cc(Cl)ccc2n1S(=O)(=O)c1ccc2nc[nH]c2c1 — higher, 42%
- Nc1nc2ccc(S(=O)(=O)n3c(CCCC(=O)O)cc4cc(Cl)ccc43)cc2o1 — higher, 52%
- O=C(O)CCCc1cc2cc(C(F)(F)F)ccc2n1S(=O)(=O)c1cccc(Cl)c1 — higher, 49%
